Values belong to the compound of their own block, whether it stands above or below them. Calls of active or inactive are those of the source. The rule behind the calls is not given here.
Tests used:
[1] = molecular target: T1, Nuclear receptor subfamily 1 group I member 2 (Homo sapiens, UniProt O75469); experiment: Transactivation of full length human PXR transfected in human HepG2 cells after 18 hrs by luciferase reporter assay relative to rifaximin; type: cell-based
T1 sequence (O75469 whole entry): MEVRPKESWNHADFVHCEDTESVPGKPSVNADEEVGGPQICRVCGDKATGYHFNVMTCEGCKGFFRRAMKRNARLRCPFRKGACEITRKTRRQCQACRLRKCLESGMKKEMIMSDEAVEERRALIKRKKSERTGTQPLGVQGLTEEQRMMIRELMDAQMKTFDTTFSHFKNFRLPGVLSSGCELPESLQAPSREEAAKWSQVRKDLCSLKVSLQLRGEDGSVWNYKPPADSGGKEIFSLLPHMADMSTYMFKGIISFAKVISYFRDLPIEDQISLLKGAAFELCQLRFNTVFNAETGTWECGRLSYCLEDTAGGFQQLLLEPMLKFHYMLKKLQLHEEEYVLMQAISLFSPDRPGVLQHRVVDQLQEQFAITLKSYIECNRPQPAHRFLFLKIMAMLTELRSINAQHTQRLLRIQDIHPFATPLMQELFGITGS
Summary of the method: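 In HepG2 transfected with hPXR, RXR, PXRE-luciferase and Renilla plasmids, cells were exposed 18 h to compound at 10 μM, or at 10, 25 and 50 μM for EC50 determination, alongside rifaximin (10 μM) as reference agonist. Firefly signal normalised to Renilla.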

HepG2 [2] = experiment: Up regulation of full length PXR expression in human HepG2 cells at 10 uM after 18 hrs by quantitative real-time PCR analysis; type: functional, cell-based
[3] = molecular target: T1, Nuclear receptor subfamily 1 group I member 2; experiment: Transactivation of PXR in human HepG2 cells assessed as up regulation of CYP3A4 gene expression at 10 uM after 18 hrs by quantitative Real-time PCR analysis; type: cell-based; details: hepg2, 18 h
[4] = molecular target: T1, Nuclear receptor subfamily 1 group I member 2; experiment: Antagonist activity at full length human PXR transfected in human HepG2 cells assessed as reduction in rifaximin-induced receptor transactivation at 50 uM after 18 hrs by luciferase reporter assay; type: cell-based; details: hepg2, 18 h
Summary of the method: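 HepG2 (5 × 10⁴ cells/well, MEM/10% FBS) transiently transfected with full-length human PXR, RXR, PXRE-luciferase reporter and Renilla vectors, then treated 18 h with rifaximin (10 μM) plus compound (50 μM). Luciferase read-out normalised as RLU/Renilla RRU; p < 0.05 significance.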

[5] = Solubility of the compound; type: physicochemical
[6] = molecular target: T1, Nuclear receptor subfamily 1 group I member 2; experiment: Antagonist activity at PXR (unknown origin)
[7] = molecular target: T1, Nuclear receptor subfamily 1 group I member 2; experiment: Antagonist activity at full length human PXR transfected in human HepG2 cells assessed as reduction in rifaximin-induced receptor transactivation after 18 hrs by luciferase reporter assay; type: cell-based; details: for inhibition (INH): human, hepg2, 18 h
Summary of the method: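 Rifaximin-stimulated (10 μM) HepG2 transiently co-transfected with 75 ng pSG5-hPXRT1, 75 ng pSG5-RXR, 250 ng pGL3(henance)PXRE reporter and 100 ng pGL4.70-Renilla, then co-treated 18 h with compound at 10, 25 and 50 μM. Firefly luciferase RLU divided by Renilla RRU to normalise transfection efficiency; IC50 taken from concentration-response curve.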

[8] = molecular target: T1, Nuclear receptor subfamily 1 group I member 2; experiment: Antagonist activity against PXR in human HepG2 cells assessed as inhibition of rifaximin-induced CYP3A4 gene expression at 25 uM after 18 hrs by quantitative real-time PCR analysis; type: cell-based; details: hepg2, 18 h
[9] = molecular target: T1, Nuclear receptor subfamily 1 group I member 2; experiment: Activity at PXR in human HepG2 cells assessed as up regulation of rifaximin-induced PXR gene expression at 25 uM after 18 hrs by quantitative real-time PCR analysis; details: hepg2, 18 h
HepG2 [10] = experiment: Toxicity in human HepG2 cells expressing human full-length PXR assessed as reduction in cell viability at 50 uM; type: cell-based; details: hepg2, 50 µM

- EC50 [1]: 10.5 µM
- Activity [3]: Active
Compound: CC/C(=C(/CC)c1ccc(OC)cc1)c1ccc(OC)cc1
- Activity (HepG2 [2]): Active

- inhibition (INH) [4]: Not Active
Compound: CC/C(=C(/CC)c1ccc(OS(=O)(=O)[O-])cc1)c1ccc(OS(=O)(=O)[O-])cc1.[Na+].[Na+]

- inhibition (INH) [4]: Not Active
Compound: CC/C(=C(/CC)c1ccc(OCCCOS(=O)(=O)[O-])cc1)c1ccc(OCCCOS(=O)(=O)[O-])cc1.[Na+].[Na+]

- solubility [5]: Insoluble
Compound: CC/C(=C(/CC)c1ccc(OCCCCOC(C)=O)cc1)c1ccc(OCCCCOC(C)=O)cc1

- IC50 [6]: 0.85 µM
Compound: Cc1cc(-c2onc(C)c2C(=O)Sc2ccccc2)no1

- inhibition (INH) [4]: Active
Compound: CC/C(=C(/CC)c1ccc(OCCOC(C)=O)cc1)c1ccc(OCCOC(C)=O)cc1

- inhibition (INH) [4]: Active
Compound: CC/C(=C(/CC)c1ccc(OCCCOC(C)=O)cc1)c1ccc(OCCCOC(C)=O)cc1

- inhibition (INH) [4]: Not Active
Compound: CC/C(=C(/CC)c1ccc(OCCOS(=O)(=O)[O-])cc1)c1ccc(OCCOS(=O)(=O)[O-])cc1.[Na+].[Na+]

- inhibition (INH) [4]: Active
- IC50 [7]: 14.6 µM
- inhibition (INH) [7]: Dose-dependent effect
- inhibition (INH) [8]: Active
- Activity [9]: Active
Compound: CC/C(=C(/CC)c1ccc(O)cc1)c1ccc(O)cc1 [DIETHYLSTILBESTROL]

Compound: CC/C(=C(/CC)c1ccc(OCCCO)cc1)c1ccc(OCCCO)cc1
- Activity (HepG2 [10]): Toxic

- inhibition (INH) [4]: Not Active
Compound: CC/C(=C(/CC)c1ccc(OCCCCOS(=O)(=O)[O-])cc1)c1ccc(OCCCCOS(=O)(=O)[O-])cc1.[Na+].[Na+]

- inhibition (INH) [4]: Active
- IC50 [7]: 27.4 µM
- inhibition (INH) [7]: Dose-dependent effect
- inhibition (INH) [8]: Active
- Activity [9]: Active
Compound: CC/C(=C(/CC)c1ccc(OCCO)cc1)c1ccc(OCCO)cc1

Compound: CC/C(=C(/CC)c1ccc(OCCCCO)cc1)c1ccc(OCCCCO)cc1
- Activity (HepG2 [10]): Toxic

- EC50 [1]: 11.2 µM
Compound: CO[C@H]1/C=C/O[C@@]2(C)Oc3c(C)c(O)c4c(O)c(c5c(nc6cc(C)ccn65)c4c3C2=O)NC(=O)/C(C)=C\C=C\[C@H](C)[C@H](O)[C@@H](C)[C@@H](O)[C@@H](C)[C@H](OC(C)=O)[C@@H]1C [RIFAXIMIN]
- Activity (HepG2 [2]): Active

From ChEMBL document CHEMBL3632562, “Diethylstilbestrol-scaffold-based pregnane X receptor modulators” (Eur J Med Chem, 2015)
